Assay outcomes (PubChem BioAssay)
Most compounds without a hit are left out; they make up all but 1.2% or so of the library.
CRFBP-R2 block: antagonists of CRF-binding protein/CRF-R2 receptor complex; HEK293 CRF-R2/CRF-BP, CRF-induced calcium fluorescence; inhibition, % at 11.8 µM; 350,000 tested, 0.59% active; AID 588475;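 active means inhibition of the ligand-induced calcium signal above about 50% at the single tested concentration, limit read from the data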
CRFR2-BP ag: CRF-BP/CRF-R2 complex agonism; AID 588473; activation, % at 13.2 µM; HEK293 CRF-R2/CRF-BP, calcium dye fluorescence (FLIPR); percent of saturating CRF peptide response; 350,000 tested, 0.46% active;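 active means activation of at least 50%, plus an integration ratio under a set limit after plate pattern correction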;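 further: plate controls were neutral control wells without compound for no effect and CRF at EC100 for full effect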
Tn6 DDE FP: inhibitors of Tn6 peptide binding to human fibrin DD(E); P02675; Fibrin DD(E) TRITC-Tn6 fluorescence polarization displacement; inhibition, % at 8.3 µM; 370,000 tested, 0.21% active; AID 720509;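 active means inhibition above a per-campaign cutoff: mean of compounds within control limits plus 3 SD, cut at about 15% in these data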;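 further: 0% = median of all compound wells on the plate and 100% = blocking peptide control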
Target sequence (P02675 whole entry, looked up): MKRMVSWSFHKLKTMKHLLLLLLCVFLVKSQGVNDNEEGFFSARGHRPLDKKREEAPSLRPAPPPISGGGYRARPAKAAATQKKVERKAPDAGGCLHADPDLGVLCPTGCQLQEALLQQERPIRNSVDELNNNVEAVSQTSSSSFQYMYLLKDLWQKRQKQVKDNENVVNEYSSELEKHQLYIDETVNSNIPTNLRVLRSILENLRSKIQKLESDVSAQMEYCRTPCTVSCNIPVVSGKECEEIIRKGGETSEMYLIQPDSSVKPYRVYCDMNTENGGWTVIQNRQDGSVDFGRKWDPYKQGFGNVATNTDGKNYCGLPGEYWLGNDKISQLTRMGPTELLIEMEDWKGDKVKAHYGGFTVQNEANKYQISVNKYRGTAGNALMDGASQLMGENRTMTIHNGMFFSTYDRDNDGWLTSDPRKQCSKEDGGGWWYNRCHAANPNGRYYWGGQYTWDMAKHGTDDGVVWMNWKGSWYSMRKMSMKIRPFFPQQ
DDE Tn7 FP inh: DD(E)-Tn7 binding inhibition, primary FP screen; P02675; FP displacement of FITC-Tn7 peptide from fibrin DD(E); 0% = median of compound wells per plate; inhibition, % at 8.3 µM; 370,000 tested, 0.13% active;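 active means inhibition above the mean of compounds falling within the control limits plus 3 SD of them, cut at about 14% in these data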;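 further: 0% = plate median of compound wells and 100% = 10 µM Aha-Tn7 peptide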
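Test system: human clot-derived fibrin DD(E) complex / Quantity: 2 µM final DD(E) protein / Incubation: 10 min plus 3 h, room temperature / Measured by: fluorescence polarization / Benchmarks: high control of 10 µM Aha-Tn7 peptide / Replicates: singlicate testing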
* marks the source's active call; other numbers are inactive results; . = no result given.

SMILES	CRFBP-R2 block	CRFR2-BP ag	Tn6 DDE FP	DDE Tn7 FP inh
Nc1c(C(=O)c2ccc(Cl)cc2)sc2nsc(SCCN3CCOCC3)c12	-73.4	91.6*	-2.9	-4.8
O=C(NC(=S)NNC(=O)c1ccc(Cl)cc1Cl)c1cccnc1	-6.9	-1.4	5.1	-2.4
O=C(Nc1nc2ncccn2c1-c1ccc(F)c(F)c1)C1CC1	.	.	-0.2	-0.9
CCOc1ccc(NC(=O)CCNS(=O)(=O)c2cccc3nonc23)cc1	54.9*	0.6	1.0	5.5
O=C(Nc1ccc(Cl)cn1)c1cccc(S(=O)(=O)N2CCCC2)c1	58.3*	0.1	-6.7	6.1
CC(=O)N1CCN(S(=O)(=O)c2cccc(C(=O)NCc3ccc(F)cc3)c2)CC1	89.3*	1.5	1.5	0.2
Cn1c(CN2CCCCC2)nc2cc(NC(=O)c3ccccc3Cl)ccc21	2.1	0.5	-6.0	-2.7
Cc1ccc(C)c(Cn2nnc3c(=O)[nH]c(C4CCN(S(=O)(=O)c5ccc(S(=O)(=O)N(C)C)cc5)CC4)nc32)c1	3.4	1.4	3.6	-2.3
CC(=O)Nc1ccc(C(/C=C/c2ccccc2)Cc2ccccc2)cc1 (stereo not drawn)	.	.	-1.0	3.6
Oc1ccc(N=Cc2ccc(-c3cccs3)s2)cc1	0.1	0.3	18.5*	-5.4
COc1ccccc1NC(=O)CCSc1nnnn1C	-143.7	120.8*	11.0	1.6
CC(COc1cc(F)cc(F)c1)CN1CCC(C(O)(c2ccccc2)c2ccccc2)CC1 (stereo not drawn)	.	.	7.2	-1.3
Cc1ccccc1C(=O)Nc1ccc(C(=O)N/N=C/c2ccc(O)cc2)cc1	-1.1	-0.4	-3.6	1.6
CCc1ccc(NC(=O)C(C)OC(=O)/C=C/c2ccc(O)c(OC)c2)cc1 (stereo not drawn)	-66.3	91.5*	-0.3	-4.0
C[C@H](NC(=O)Nc1ccc2c(c1)OCCO2)C(=O)O	95.8*	-1.5	-3.8	-2.9
C[C@H]1[C@@H](NC(=O)C(c2ccccc2)c2ccccc2)CC[C@@]23CCCN2C(=O)CCC[C@@H]13	.	.	1.0	-1.6
Cc1cc(N2CCN(S(=O)(=O)c3ccc(Cl)cc3)CC2)c2ccccc2n1	62.4*	-0.5	-11.7	-7.5
Nc1ccc(C(=O)N/N=C\c2cc(N=Nc3cccc4ccccc34)ccc2O)cc1	59.2*	-0.3	-19.5	3.2
CCOc1ccc(C(=O)OCC(=O)Nc2cccnc2Cl)cc1OCC	103.4*	1.2	-1.6	-1.7
CC1CCC(NC(=O)CCN2C(=O)C3CC=CCC3C2=O)CC1 (stereo not drawn)	106.3*	-0.6	7.7	-1.2
CN(C)c1ccc(C(=O)OCC(=O)Nc2ccc(S(N)(=O)=O)cc2)cc1	54.5*	7.7	5.2	-2.9
CC(=O)OCC(=O)N1CCN(C(=O)C(=O)c2cccc(C(F)(F)F)c2)CC1	.	.	3.9	4.6
COc1ccc(/C=C(/C(=O)c2ccc(Cl)cc2Cl)n2cncn2)cc1	-41.1	-0.2	-5.4	-9.1
COc1ccc(C(=O)OCCN2CCN(C3CN(Cc4cn(Cc5cccc(C)c5)nn4)S(=O)(=O)C3)CC2)cc1OC (stereo not drawn)	.	.	11.1	-4.1
CCCC(=O)Nc1ccc(C=C(C(C)=O)C(C)=O)cc1	16.1	-1.1	-3.0	-0.4
SMILES	CRFBP-R2 block	CRFR2-BP ag	Tn6 DDE FP	DDE Tn7 FP inh
Cc1nn(-c2ccccc2)c(N2CCCC2)c1/C=N/Nc1ccc(S(N)(=O)=O)cc1[N+](=O)[O-]	59.6*	-0.1	-2.7	3.8
Fc1ccc(Br)cc1C1C=C(c2ccc(Br)cc2)Nc2ncnn21 (stereo not drawn)	-70.8	102.4*	-1.9	1.2
Cc1cccc(NC(=O)c2ccc3[nH]c(=O)c(=O)[nH]c3c2)n1	-4.7	-0.5	-0.5	3.4
O=S1(=O)CC(N2CCCC2)CN1 (stereo not drawn)	.	.	8.1	5.0
CCc1nc2c(OCc3ccc(C(=O)OC)cc3)cccn2c1N(C)C(=O)c1ccc(C)cc1	.	.	4.2	4.3
O=C(C(=O)N1CCC(CNS(=O)(=O)c2ccc(C(F)(F)F)cc2)CC1)c1cc2ccccc2o1	.	.	0.7	0.2
CCN(C(=O)CN1C(=O)COc2ccc(S(=O)(=O)N3CCCCCC3)cc21)c1cccc(C)c1	-48.3	55.5*	-6.8	0.2
O=C(CCNS(=O)(=O)c1ccc(Br)cc1)N1CCCCCCC1	-4.7	-1.2	-4.7	1.1
Cc1ccnc(NC(=O)c2cccc(S(=O)(=O)N3CCCC3)c2)c1	73.4*	-0.6	2.4	0.1
CCCCCCCCN1C(=O)[C@@H](CC(=O)NCc2ccc(C)o2)C[C@@]2(C(=O)OC)C1=C[C@H](COCc1ccccc1)O[C@@H]2C	.	.	2.6	1.9
N=c1c2c(ccn1CCCCc1ccccc1)Oc1ccc3ccccc3c1C2c1ccccc1 (stereo not drawn)	.	.	-7.3	0.0
C=CCN1C(=O)[C@@H](CC(=O)NCc2cccs2)[C@]2(C(=O)OC)CCCCC=C12	.	.	6.9	5.5
N#CC1(NC(=O)CSc2nnc(C3CC3)n2C2CC2)CCCCC1	4.3	0.9	-0.5	1.2
Cc1cccc(-c2cccc3c4c([nH]c23)[C@@H]2C[C@H](N(C)C(=O)NC3CCCCC3)[C@H]([C@H](C)O)CN2CC4)c1	.	.	0.9	-8.0
C=CCC12C=C(OC)C(=O)C(C1=O)C1c3ccccc3CC12 (stereo not drawn)	.	.	-0.2	2.1
COc1ccc(S(=O)(=O)NNC(=O)c2csc(-n3nc(C)cc3C(F)(F)F)n2)cc1	61.5*	-4.1	-2.8	2.6
COc1ccc2[nH]c3c(=O)n4c(nc3c2c1)SCC4	34.9	-0.5	0.6	-2.0
O=C(Cn1[nH]c(=O)c2ccccc2c1=O)OCC(=O)c1ccc(F)cc1	13.1	-3.7	0.1	5.4
Cc1ccc(NC(=O)c2cccc3c2-c2ccccc2C3=O)c(C)c1	.	.	-0.9	3.5
CCCCCC(=O)N1CC2(CC(c3cccc(NC(=O)CC)c3)=NO2)C[C@H]1C(N)=O (stereo partly drawn)	79.0*	2.6	3.2	12.0
CC(=O)Oc1ccc(OC(C)=O)c2c1CC1(C)OC1(C)C2 (stereo not drawn)	-28.0	-1.7	4.0	-3.6
COc1ccc(CNCC#CC2=CCCCC2)c(OC)c1	.	.	-0.7	1.5
Cc1cc(C)c(S(=O)(=O)n2ccc3ccccc32)c(C)c1	58.3*	-0.5	-7.5	-3.1
CC(C)CCOP(=O)(c1ccc(N(C)C)cc1)C(Nc1ccccc1)c1ccc(N(C)C)cc1 (stereo not drawn)	110.6*	7.6	6.1	3.8
O=S(=O)(Nc1ccccc1)c1cccc2nsnc12	7.5	0.9	5.2	-1.6
Cc1onc(-c2ccccc2)c1C(=O)NNC(=O)c1ccccc1O	2.5	-0.8	3.8	7.1
COc1ccc(-c2cc(C(=O)O)nc3ccc4ccccc4c23)cc1OC	58.0*	-1.1	1.8	9.3
COc1ccc(NC(=O)c2cc(C(=O)Nc3ccc(OC)cc3OC)cc([N+](=O)[O-])c2)c(OC)c1	50.5*	7.3	-4.8	-0.8
COc1cc2[nH]c3c(=O)n4c(nc3c2cc1OC)SCCC4	93.0*	44.1	-6.2	-1.9
C[C@H](CCC(=O)N(c1ccccc1)c1ccccc1)CC1CCCCC1	.	.	-2.8	-6.3
